Assay results taken from ChEMBL document CHEMBL4364254 (J Med Chem, 2019).

Experiments:
Cannabinoid receptor 2 = Cannabinoid receptor 2 (Homo sapiens, UniProt P34972); assay: Displacement of [3H]CP55940 from human CB2 receptor expressed in HEK293 cell membranes
How it was run: (§1)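 Competition binding against [3H]CP55940 in membranes from HEK cells overexpressing human CB1 or CB2. Ki values are derived from displacement, and the same membrane format is used for both receptors. Values are averages of three to six independent measurements.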

Cannabinoid receptor 1 = Cannabinoid receptor 1 (Homo sapiens, UniProt P21554); assay: Displacement of [3H]CP55940 from human CB1 receptor expressed in HEK293 cell membranes; how it was run: as §1
Chain of Cannabinoid receptor 1 (P21554 whole entry): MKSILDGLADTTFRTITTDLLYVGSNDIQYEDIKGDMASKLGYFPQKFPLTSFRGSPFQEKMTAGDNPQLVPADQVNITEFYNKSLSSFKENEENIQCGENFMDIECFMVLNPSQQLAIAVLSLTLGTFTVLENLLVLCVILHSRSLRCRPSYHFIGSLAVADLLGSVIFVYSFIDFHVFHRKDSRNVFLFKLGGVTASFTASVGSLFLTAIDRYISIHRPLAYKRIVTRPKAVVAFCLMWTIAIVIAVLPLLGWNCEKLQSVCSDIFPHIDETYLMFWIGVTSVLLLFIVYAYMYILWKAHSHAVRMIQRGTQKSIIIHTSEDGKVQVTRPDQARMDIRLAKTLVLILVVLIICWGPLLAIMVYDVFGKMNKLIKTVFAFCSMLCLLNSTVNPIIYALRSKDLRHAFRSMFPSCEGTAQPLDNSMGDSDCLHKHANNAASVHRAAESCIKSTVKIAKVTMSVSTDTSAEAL

Homo sapiens = organism: Homo sapiens; assay: Selectivity ratio of Ki for displacement of [3H]CP55940 from human CB2 receptor expressed in HEK293 cell membranes to Ki for displacement of [3H]CP55940 from human CB1 receptor expressed in HEK293 cell membranes
How it was run: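 Competitive displacement of [3H]CP55940 from membranes of HEK cells overexpressing human CB1 or human CB2. A Ki was determined at each receptor, and selectivity was expressed as Ki(CB2)/Ki(CB1). Ki values are means of three to six independent measurements.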

[1] = Half life in Sprague-Dawley rat plasma at 1 mg/kg, po by LC-MS/MS analysis; assay type: ADME, organism-based
[2] = Cmax in C57BL6 mouse plasma at 0.3 mg/kg, po measured at 1 hr post dose by LC-MS/MS analysis; assay type: ADME, organism-based; parameters: dose 0.3 mg/kg, route oral
How it was run: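 Female C57BL6 mice, 8 weeks old, received a single oral dose of 0.3 mg/kg in 1% NMP/0.3% Tween 80 in 0.5% Na-CMC. […] Maximum observed concentrations are reported; plasma clearance and half-life come from PK analysis.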

Chain of Cannabinoid receptor 2 (P34972 whole entry): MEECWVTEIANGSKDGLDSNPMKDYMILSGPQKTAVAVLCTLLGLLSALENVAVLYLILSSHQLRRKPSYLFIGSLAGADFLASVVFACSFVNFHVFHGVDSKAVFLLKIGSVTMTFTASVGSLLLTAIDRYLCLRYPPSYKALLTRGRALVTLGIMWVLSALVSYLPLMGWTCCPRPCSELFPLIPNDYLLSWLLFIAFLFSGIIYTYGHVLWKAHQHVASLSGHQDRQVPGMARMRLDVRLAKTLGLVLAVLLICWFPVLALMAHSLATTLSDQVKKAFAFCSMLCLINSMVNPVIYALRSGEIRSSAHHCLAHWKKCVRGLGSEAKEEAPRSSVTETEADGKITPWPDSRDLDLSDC

| half-life [1] [h] | Cmax [2] [ng/mL] | SMILES | Ki (Cannabinoid receptor 2) [nM] | Ki (Cannabinoid receptor 1) [nM] | Ratio Ki (Homo sapiens) |
| --- | --- | --- | --- | --- | --- |
|  |  | CC1(NC(=O)NC2CCN(c3ncnc4c3nc(-c3ccccc3Cl)n4-c3ccc(Cl)cc3)CC2)CCC(F)(F)CC1 | 7500 | 5 |  |
|  |  | O=C(NCC1CCC(F)(F)CC1)NC1CCN(c2ncnc3c2nc(-c2ccccc2Cl)n3-c2ccc(Cl)cc2)CC1 | > 10000 | 26 |  |
|  |  | CC1(NC(=O)NC2CCCCC2)CCN(c2ncnc3c2nc(-c2ccccc2Cl)n3-c2ccc(Cl)cc2)CC1 | > 10000 | 13 |  |
|  |  | O=C(NC1CCN(c2ncnc3c2nc(-c2ccccc2Cl)n3-c2ccc(Cl)cc2)CC1)N1CCCCC1 | 400 | 1.2 | 330 |
|  |  | O=C(NCC1CCCC1)NC1CCN(c2ncnc3c2nc(-c2ccccc2Cl)n3-c2ccc(Cl)cc2)CC1 | 3200 |  |  |
|  |  | CC1(NC(=O)Nc2ccc(F)cc2F)CCN(c2ncnc3c2nc(-c2ccccc2Cl)n3-c2ccc(Cl)cc2)CC1 | > 10000 | 6 |  |
|  |  | O=C(NC1CCCCC1)NC1CCN(c2ncnc3c2nc(-c2ccccc2Cl)n3-c2ccc(Cl)cc2)CC1 | 4600 | 1.4 |  |
|  |  | CCCN(CC(F)(F)F)C(=O)NC1CCN(c2ncnc3c2nc(-c2ccccc2Cl)n3-c2ccc(Cl)cc2)CC1 | 2800 | 1.1 | 2500 |
|  |  | COCCN(C)C(=O)NC1CCN(c2ncnc3c2nc(-c2ccccc2Cl)n3-c2ccc(Cl)cc2)CC1 | 2300 |  |  |
|  |  | CC1(NS(=O)(=O)NC2CCCCC2)CCN(c2ncnc3c2nc(-c2ccccc2Cl)n3-c2ccc(Cl)cc2)CC1 | 740 | 9 | 82 |
|  |  | O=C(NCC1CCCCC1)NC1CCN(c2ncnc3c2nc(-c2ccccc2Cl)n3-c2ccc(C(F)(F)F)nc2)CC1 |  | 730 |  |
|  |  | CC(C)CN(C)C(=O)NC1CCN(c2ncnc3c2nc(-c2ccccc2Cl)n3-c2ccc(Cl)cc2)CC1 | 600 |  |  |
|  |  | CC1(NC(=O)Nc2ccccc2F)CCN(c2ncnc3c2nc(-c2ccccc2Cl)n3-c2ccc(Cl)cc2)CC1 | > 10000 | 4 |  |
|  |  | O=C(NC1CCCC1)NC1CCN(c2ncnc3c2nc(-c2ccccc2Cl)n3-c2ccc(Cl)cc2)CC1 | > 10000 |  |  |
|  |  | O=C(NC1CCN(c2ncnc3c2nc(-c2ccccc2Cl)n3-c2ccc(Cl)cc2)CC1)NC1(C(F)(F)F)CCCC1 | > 10000 | 6.3 |  |
|  |  | CC1(NC(=O)Nc2ccc(OC(F)F)nc2)CCN(c2ncnc3c2nc(-c2ccccc2Cl)n3-c2ccc(Cl)cc2)CC1 | > 10000 | 81 |  |
|  |  | CC1(NC(=O)NCc2ccccc2F)CCN(c2ncnc3c2nc(-c2ccccc2Cl)n3-c2ccc(Cl)cc2)CC1 | 1100 | 15 | 73 |
|  |  | CC1(NC(=O)NC2CCC(F)(F)CC2)CCN(c2ncnc3c2nc(-c2ccccc2Cl)n3-c2ccc(Cl)cc2)CC1 | > 10000 | 17 |  |
|  |  | O=C(NCc1ccccc1F)NC1CCN(c2ncnc3c2nc(-c2ccccc2Cl)n3-c2ccc(Cl)cc2)CC1 | 220 |  |  |
|  |  | O=C(NCC1CCCCC1)NC1CCN(c2ncnc3c2nc(-c2ccccc2Cl)n3-c2ccc(Cl)cc2)CC1 | 7600 | 0.9 |  |
| 12 | 1230 | O=C(Nc1ccc(F)cc1F)NC1CCN(c2ncnc3c2nc(-c2ccccc2Cl)n3-c2ccc(Cl)cc2)CC1 |  |  |  |
|  |  | CCCN(C)C(=O)NC1CCN(c2ncnc3c2nc(-c2ccccc2Cl)n3-c2ccc(Cl)cc2)CC1 | 630 |  |  |
